Test results reported in ChEMBL document CHEMBL4428050, “Design, Synthesis, and Biological Evaluation of Substituted Pyrimidines as Potential Phosphatidylinositol 3-Kinase (PI3K) Inhibitors” (J Med Chem, 2016).
pIC50: −log10 of the molar value. The source made the active and inactive calls. No cut-off for these calls is given here.

Columns and labels:
[1] = Inhibition of PI3K p110alpha/p85 (unknown origin) using PIP2/ATP as substrate after 1 hr by kinase glo luminescent assay; set-up: species or system Homo sapiens
How it was run: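 PI3K p110α activity read by Kinase-Glo Plus luminescence. IC50 is the mean of triplicate measurements.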

Bel-7402 = test: Antiproliferative activity against human Bel7402 cells after 72 hrs by CCK8 assay; assay type: functional, cell-based; details: Bel-7402, 72 h
A549 = test: Antiproliferative activity against human A549 cells after 72 hrs by CCK8 assay; assay type: functional, cell-based
SGC-7901 = test: Antiproliferative activity against human SGC7901 cells after 72 hrs by CCK8 assay; assay type: functional, cell-based; details: SGC-7901, 72 h
A-431 = test: Antiproliferative activity against human A431 cells after 72 hrs by CCK8 assay; assay type: functional, cell-based
Huh-7 = test: Antiproliferative activity against human HuH7 cells after 72 hrs by CCK8 assay; assay type: functional, cell-based; details: Huh-7, 72 h
PANC-1 = test: Antiproliferative activity against human PANC1 cells after 72 hrs by CCK8 assay; assay type: functional, cell-based
K562 = test: Antiproliferative activity against human K562 cells after 72 hrs by CCK8 assay; assay type: functional, cell-based
MCF7 = test: Antiproliferative activity against human MCF7 cells after 72 hrs by CCK8 assay; assay type: functional, cell-based
HT-1080 = test: Antiproliferative activity against human HT1080 cells after 72 hrs by CCK8 assay; assay type: functional, cell-based; details: HT-1080, 72 h
MOLT-4 = test: Antiproliferative activity against human MOLT4 cells after 72 hrs by CCK8 assay; assay type: functional, cell-based
NCI-N87 = test: Antiproliferative activity against human NCI-N87 cells after 72 hrs by CCK8 assay; assay type: functional, cell-based
DU-145 = test: Antiproliferative activity against human DU145 cells after 72 hrs by CCK8 assay; assay type: functional, cell-based
U-937 = test: Antiproliferative activity against human U937 cells after 72 hrs by CCK8 assay; assay type: functional, cell-based
HeLa = test: Antiproliferative activity against human HeLa cells after 72 hrs by CCK8 assay; assay type: functional, cell-based
BGC-823 = test: Antiproliferative activity against human BGC823 cells after 72 hrs by CCK8 assay; assay type: functional, cell-based
SK-BR-3 = test: Antiproliferative activity against human SK-BR-3 cells after 72 hrs by CCK8 assay; assay type: functional, cell-based; details: SK-BR-3, 72 h
Homo sapiens = organism: Homo sapiens; test: Inhibition of PI3K in human U937 cells assessed as suppression of AKT phosphorylation at S473 after 24 hrs by Western blot analysis; assay type: cell-based
HL-60 = test: Antiproliferative activity against human HL60 cells after 72 hrs by CCK8 assay; assay type: functional, cell-based; details: HL-60, 72 h
PC-3 = test: Antiproliferative activity against human PC3 cells after 72 hrs by CCK8 assay; assay type: functional, cell-based; details: PC-3, 72 h
MDA-MB-231 = test: Antiproliferative activity against human MDA-MB-231 cells by WST8 assay; assay type: functional, cell-based

Compound	pIC50 [1]	pIC50 (A549; Homo sapiens, A549, 72 h)	pIC50 (A-431; Homo sapiens, A-431, 72 h)	pIC50 (PANC-1; Homo sapiens, PANC-1, 72 h)	pIC50 (K562; Homo sapiens, K562, 72 h)	pIC50 (MCF7; Homo sapiens, MCF7, 72 h)	pIC50 (MOLT-4; Homo sapiens, MOLT-4, 72 h)	pIC50 (DU-145; Homo sapiens, DU-145, 72 h)	pIC50 (U-937; Homo sapiens, U-937, 72 h)	pIC50 (HeLa; Homo sapiens, HeLa, 72 h)	pIC50 (BGC-823; Homo sapiens, BGC-823, 72 h)	pIC50 (SK-BR-3)	further results
C[C@@H]1CN(c2nc(-c3cnc(N)cc3C(F)(F)F)nc(N3C[C@H]4C[C@@H]3CO4)n2)C[C@H](C)O1	5.02												
C[C@@H]1CN(c2nc(N3C[C@@H](C)O[C@@H](C)C3)c3ccc(-c4cnc(N)cc4C(F)(F)F)cc3n2)C[C@H](C)O1	< 5.00												
CC(/C=C/C(=O)NO)=C\[C@@H](C)C(=O)c1ccc(N(C)C)cc1 [TRICHOSTATIN]		7.30	6.74	7.00	6.92	7.15	7.70	7.22	7.40	7.05	7.15	7.30	pIC50 (Bel-7402): 7.00; pIC50 (SGC-7901): 7.52; pIC50 (Huh-7): 7.22; pIC50 (HT-1080): 7.10; pIC50 (NCI-N87; Homo sapiens, NCI-N87, 72 h): 7.22
Nc1cc(C(F)(F)F)c(-c2cc(N3CCOCC3)nc(NCCN3CCOCC3)n2)cn1	6.25												
Nc1cc(C(F)(F)F)c(-c2cc(N3C[C@@H]4OCCO[C@@H]4C3)nc(N3CCOCC3)n2)cn1	6.05				< 5.00			< 5.00					
Nc1cc(C(F)(F)F)c(-c2cc(N3CCOCC3)nc(N3C[C@@H]4OCCO[C@H]4C3)n2)cn1 (racemic)													inhibition (Homo sapiens): Active
C[C@@H]1CN(c2cc(-c3cnc(N)cc3C(F)(F)F)nc(N3C[C@@H]4OCCO[C@@H]4C3)n2)C[C@H](C)O1	5.24												
C[C@@H]1CN(c2nc(-c3cnc(N)cc3C(F)(F)F)nc(N3C[C@@H](C)O[C@@H](C)C3)n2)C[C@H](C)O1	< 5.00												
Nc1cc(C(F)(F)F)c(-c2ccc3c(N4CCOCC4)nc(N4CCOCC4)nc3c2)cn1	< 5.00												
Nc1cc(C(F)(F)F)c(-c2cc(N3C[C@H]4OCCO[C@@H]4C3)nc(N3CCOCC3)n2)cn1 (racemic)	6.43	5.25	5.52	5.22	5.50	5.14	5.49	5.15	5.54	5.27	5.36		pIC50 (Bel-7402): 5.19; pIC50 (SGC-7901): 5.32; pIC50 (Huh-7): 5.20; pIC50 (HT-1080): 5.25; pIC50 (NCI-N87; Homo sapiens, NCI-N87, 72 h): 5.21
C[C@@H]1CN(c2cc(-c3cnc(N)cc3C(F)(F)F)nc(N3C[C@@H](C)O[C@@H](C)C3)n2)C[C@H](C)O1	< 5.00												
C[C@@H]1CN(c2nc(-c3cnc(N)cc3C(F)(F)F)nc(N3C[C@@H]4OCCO[C@@H]4C3)n2)C[C@H](C)O1	< 5.00												

The remaining molecules from weak to strong by pIC50 [1], led by results:

pIC50 [1]	pIC50 (A549; Homo sapiens, A549, 72 h)	pIC50 (A-431; Homo sapiens, A-431, 72 h)	pIC50 (PANC-1; Homo sapiens, PANC-1, 72 h)	pIC50 (K562; Homo sapiens, K562, 72 h)	pIC50 (MCF7; Homo sapiens, MCF7, 72 h)	pIC50 (MOLT-4; Homo sapiens, MOLT-4, 72 h)	pIC50 (DU-145; Homo sapiens, DU-145, 72 h)	pIC50 (U-937; Homo sapiens, U-937, 72 h)	pIC50 (HeLa; Homo sapiens, HeLa, 72 h)	pIC50 (BGC-823; Homo sapiens, BGC-823, 72 h)	pIC50 (SK-BR-3)	Compound	further results
6.65												C[C@@H]1CN(c2cc(-c3cnc(N)cc3C(F)(F)F)nc(N3CCOCC3)n2)C[C@H](C)O1	
6.89												Nc1ncc(-c2cc(N3CCOCC3)nc(N3C[C@H]4OCCO[C@@H]4C3)n2)cn1 (racemic)	
6.93	5.34	4.94	5.07	4.83	4.78	5.39	6.00	4.98	< 4.00		5.19	Nc1cc(C(F)(F)F)c(-c2cc(N3CCOCC3)nc(Nc3cccc(N4CCOCC4)c3)n2)cn1	pIC50 (HL-60): 5.36; pIC50 (PC-3): 5.66; pIC50 (MDA-MB-231): 5.14; pIC50 (NCI-N87; Homo sapiens, NCI-N87, 72 h): 5.33
6.93	5.30	5.59	5.44	5.76	5.31	5.60	5.32	5.75	5.37	5.34		Nc1cc(C(F)(F)F)c(-c2cc(N3CCOCC3)nc(N3C[C@@H]4OCCO[C@@H]4C3)n2)cn1	pIC50 (Bel-7402): 5.24; pIC50 (SGC-7901): 5.43; pIC50 (Huh-7): 5.32; pIC50 (HT-1080): 5.32; pIC50 (NCI-N87; Homo sapiens, NCI-N87, 72 h): 5.71
7.04	5.72	5.64	5.86	5.57	5.85	6.38	5.85	6.24	5.74	5.85		C[C@@H]1CN(c2nc(-c3cnc(N)cc3C(F)(F)F)cc(N3CCOCC3)n2)C[C@H](C)O1	pIC50 (Bel-7402): 5.79; pIC50 (SGC-7901): 5.91; pIC50 (Huh-7): 5.92; pIC50 (HT-1080): 5.70; pIC50 (NCI-N87; Homo sapiens, NCI-N87, 72 h): 6.28
7.17											5.37	Nc1cc(C(F)(F)F)c(-c2nc(N3CCOCC3)nc(N3C[C@H]4OCCO[C@@H]4C3)n2)cn1	pIC50 (HL-60): 5.57; pIC50 (PC-3): 5.25; pIC50 (A549; a549): 5.10; pIC50 (A-431; a-431): 4.85; pIC50 (PANC-1; panc-1): 5.04; pIC50 (K562; k562): 4.61; pIC50 (MDA-MB-231): 4.82; pIC50 (MCF7; mcf7): 5.14; pIC50 (MOLT-4; molt-4): 5.64; pIC50 (NCI-N87; nci-n87): 5.41; pIC50 (DU-145; du-145): 5.13; pIC50 (U-937; u-937): 5.39; pIC50 (HeLa; hela): < 4.00
7.21	5.19			5.20	5.13	5.71	4.82	5.47	5.12	5.18	5.46	Nc1cc(C(F)(F)F)c(-c2cc(N3CCOCC3)nc(N3C[C@H]4OCCO[C@@H]4C3)n2)cn1	
7.22	5.52	5.75	5.56	5.62	5.60	5.94	5.62	6.14	5.75	5.61		Nc1cc(C(F)(F)F)c(-c2cc(N3CCOCC3)nc(N3C[C@H]4C[C@@H]3CO4)n2)cn1	pIC50 (Bel-7402): 5.55; pIC50 (SGC-7901): 5.64; pIC50 (Huh-7): 5.53; pIC50 (HT-1080): 5.57; pIC50 (NCI-N87; Homo sapiens, NCI-N87, 72 h): 5.85
7.42	5.02	4.49	5.12	4.61	5.03	5.68	5.97	5.26	< 4.00		5.44	Nc1cc(C(F)(F)F)c(-c2nc(N3CCOCC3)nc(N3C[C@@H]4OCCO[C@H]4C3)n2)cn1	pIC50 (HL-60): 5.31; pIC50 (PC-3): 5.20; pIC50 (MDA-MB-231): 4.92; pIC50 (NCI-N87; Homo sapiens, NCI-N87, 72 h): 5.56
7.46											5.80	Nc1cc(C(F)(F)F)c(-c2cc(N3CCOCC3)nc(N3C[C@@H]4OCCO[C@H]4C3)n2)cn1	pIC50 (A549; a549): 5.60; pIC50 (K562; k562): 5.59; pIC50 (MCF7; mcf7): 5.42; pIC50 (MOLT-4; molt-4): 6.01; pIC50 (DU-145; du-145): 5.31; pIC50 (U-937; u-937): 5.82; pIC50 (HeLa; hela): 5.61; pIC50 (BGC-823; bgc-823): 5.55
7.49	5.39	< 5.00	5.21		5.09	5.92		5.52		5.02		Nc1cc(C(F)(F)F)c(-c2nc(N3CCOCC3)nc(N3C[C@H]4OCCO[C@@H]4C3)n2)cn1 (racemic)	pIC50 (Bel-7402): 5.23; pIC50 (SGC-7901): 5.35; pIC50 (Huh-7): 5.25; pIC50 (K562; k562): < 5.00; pIC50 (HT-1080): 5.00; pIC50 (NCI-N87; nci-n87): 6.11; pIC50 (DU-145; du-145): 5.48; pIC50 (HeLa; hela): < 5.00
7.51	5.26	5.23	5.63	4.95	5.30	5.95	5.17	5.62	< 4.00		5.79	CS(=O)(=O)N1CCN(c2ccc(Nc3nc(-c4cnc(N)cc4C(F)(F)F)cc(N4CCOCC4)n3)cc2)CC1	pIC50 (HL-60): 6.03; pIC50 (PC-3): 5.13; pIC50 (MDA-MB-231): 5.27; pIC50 (NCI-N87; Homo sapiens, NCI-N87, 72 h): 5.89
7.59	5.11			5.06	5.03	5.75	< 5.00	5.46	5.16	5.08	5.57	Nc1cc(C(F)(F)F)c(-c2cc(N3CCOCC3)nc(Nc3ccc(N4CCOCC4)cc3)n2)cn1	
7.64	5.53			5.44	5.36	5.95	5.18	5.70	5.39	5.44	5.80	CS(=O)(=O)N1CCN(c2nc(-c3cnc(N)cc3C(F)(F)F)cc(N3CCOCC3)n2)CC1	
8.13												Oc1cccc(-c2nc(N3CCOCC3)c3oc4ncccc4c3n2)c1 [PI-103]	
